The values that follow come from ChEMBL document CHEMBL1157458, “Exploring the substituent effects on a novel series of C1'-dimethyl-aryl Delta8-tetrahydrocannabinol analogs” (Bioorg Med Chem, 2008).

One assay is filed under the species Homo sapiens. The experiment in a line: Selectivity ratio of Ki for human CB1 receptor to Ki for human CB2 receptor.
A further assay deals with Cannabinoid receptor 1 (Homo sapiens, UniProt P21554). Put plainly: Displacement of [3H]CP-55940 from human CB1 receptor expressed in HEK293 cells. The class given is cell-based. (In a radioligand displacement assay an active substance lowers the binding of a labelled ligand.)
Another assay has as its target Cannabinoid receptor 2 (Homo sapiens, UniProt P34972). Put plainly: Displacement of [3H]CP-55940 from human CB2 receptor expressed in CHO-K1 cells. The class given is cell-based.
Assay [1] can be described thus: Cytotoxicity against human DBTRG-O5MG cells assessed as cell death after 18 hrs. The format is functional, cell-based. The method in brief: (§1)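 Glioma lines (U-87MG, T98G, LN-229, DBTRG-O5MG, primary MT310) plated at 70% confluency in 100 µl supplemented medium, left overnight at 37 °C to adhere. Cells were then exposed to escalating drug amounts for 18 h. Viability was measured by CCK-8 absorbance at 450 nm relative to untreated controls. Values are the mean of three data points per determination, three independent determinations.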

A short description of assay [2]: Cytotoxicity against human U87 cells by side flank model relative to control. The class given is functional, U-87MG ATCC. The following applies: U-87 MG.
Assay [3] can be described thus: Cytotoxicity against human MT310 cells assessed as cell death after 18 hrs. The class given is functional, cell-based. In a few lines: as §1
Another assay concerns T98G. The experiment in a line: Cytotoxicity against human T98G cells assessed as cell death after 18 hrs. The class given is functional, cell-based. The method in brief: as §1
Assay [4] is described as follows: Cytotoxicity against human LN229 cells assessed as cell death after 18 hrs. The format is functional, cell-based. The settings on record: LN-229, 18 h. In a few lines: as §1
The nature of assay [5]: Cytotoxicity against human U87MG cells assessed as cell death after 18 hrs. The class given is functional, U-87MG ATCC. In a few lines:
as §1

Cannabinoid receptor 2, sequence (P34972 whole entry): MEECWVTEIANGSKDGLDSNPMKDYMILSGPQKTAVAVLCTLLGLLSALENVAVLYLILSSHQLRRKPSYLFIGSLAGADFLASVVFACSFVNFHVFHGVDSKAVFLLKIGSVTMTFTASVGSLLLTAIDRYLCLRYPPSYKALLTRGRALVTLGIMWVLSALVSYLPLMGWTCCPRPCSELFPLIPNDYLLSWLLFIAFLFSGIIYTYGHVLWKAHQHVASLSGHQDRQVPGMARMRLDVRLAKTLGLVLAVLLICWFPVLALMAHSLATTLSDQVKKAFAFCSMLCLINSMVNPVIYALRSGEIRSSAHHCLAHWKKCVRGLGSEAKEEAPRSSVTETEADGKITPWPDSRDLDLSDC
Cannabinoid receptor 1, sequence (P21554 whole entry): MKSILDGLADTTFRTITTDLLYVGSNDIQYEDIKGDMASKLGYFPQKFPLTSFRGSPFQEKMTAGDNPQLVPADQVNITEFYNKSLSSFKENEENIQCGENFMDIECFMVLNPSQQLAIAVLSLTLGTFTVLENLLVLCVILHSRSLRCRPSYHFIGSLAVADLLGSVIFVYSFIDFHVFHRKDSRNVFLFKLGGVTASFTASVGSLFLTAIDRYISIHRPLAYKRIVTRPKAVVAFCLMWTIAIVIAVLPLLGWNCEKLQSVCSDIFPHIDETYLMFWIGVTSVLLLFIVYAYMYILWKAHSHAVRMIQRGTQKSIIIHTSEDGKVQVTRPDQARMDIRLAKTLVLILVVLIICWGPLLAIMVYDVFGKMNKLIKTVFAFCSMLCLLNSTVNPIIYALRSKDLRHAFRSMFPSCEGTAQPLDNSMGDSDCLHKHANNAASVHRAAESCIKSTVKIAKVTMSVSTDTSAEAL

For orientation: Ki means the equilibrium dissociation constant of an inhibitor or competing ligand from its target. Take `CC1=CC[C@@H]2[C@@H](C1)c1c(O)cc(C(C)(C)c3ccc(C#N)cc3)cc1OC2(C)C`: the Ratio Ki in the assay listed under Homo sapiens turned out to be 3.66. In addition, the Ki at Cannabinoid receptor 1 is 9.25 nM; at Cannabinoid receptor 2, 2.53 nM.

Turning to `CC1=CC[C@@H]2[C@@H](C1)c1c(O)cc(C(C)(C)c3cccc(F)c3)cc1OC2(C)C`, the Ratio Ki in the assay filed under Homo sapiens stood at 5.84. Also, the Ki on Cannabinoid receptor 1 stood at 5.26 nM; on Cannabinoid receptor 2, 0.9 nM.

For the molecule `CC1=CC[C@@H]2[C@@H](C1)c1c(O)cc(C(C)(C)c3cccc(Br)c3)cc1OC2(C)C`, in the assay filed under Homo sapiens, the Ratio Ki was found to be 2.94. Besides, the Ki worked out at 1.59 nM on Cannabinoid receptor 1 and 0.54 nM at Cannabinoid receptor 2.

Regarding `CC1=CC[C@@H]2[C@@H](C1)c1c(O)cc(C(C)(C)c3cc(C)cc(C)c3)cc1OC2(C)C`, the Ratio Ki in the assay listed under Homo sapiens was 1.48. Further, the Ki amounted to 11 nM at Cannabinoid receptor 1 and 7.45 nM on Cannabinoid receptor 2.

For `CC1=CC[C@@H]2[C@@H](C1)c1c(O)cc(C(C)(C)c3ccc(C(N)=O)cc3)cc1OC2(C)C`, the Ratio Ki in the assay listed under Homo sapiens amounted to 1.01.

One may read the EC50 as the concentration at which the effect is half-maximal. For `CC1=CC[C@@H]2[C@@H](C1)c1c(O)cc(C(C)(C)c3cccs3)cc1OC2(C)C`, the Ratio Ki in the assay listed under Homo sapiens was found to be 4. Also, the values for the Ki on Cannabinoid receptor 1 and at Cannabinoid receptor 2 were 1.08 nM and 0.27 nM, respectively. Moreover, the EC50 in assay [1] is 2.67 µM; in [2] it was 1830 nM; in assay [3] it was 4.1 µM; with T98G, 2.21 µM; in assay [4], 2020 nM.

For `CCc1ccc(C(C)(C)c2cc(O)c3c(c2)OC(C)(C)[C@@H]2CC=C(C)C[C@@H]32)cc1`, in the assay listed under Homo sapiens, the Ratio Ki was found to be 2.76. Further, the inhibition constant (Ki) is 1.85 nM at Cannabinoid receptor 1 and 0.67 nM on Cannabinoid receptor 2. Also, the EC50 amounted to 3 µM in [1]; 2520 nM in [2]; 4.11 µM in [3]; 3.23 µM in the assay with T98G; 1670 nM in assay [4].

As for `CC1=CC[C@@H]2[C@@H](C1)c1c(O)cc(C(C)(C)c3ccc(Br)cc3)cc1OC2(C)C`, the Ratio Ki in the assay filed under Homo sapiens was 3.26. The Ki at Cannabinoid receptor 1 came to 5.03 nM; on Cannabinoid receptor 2, 1.54 nM.

Take `CCCc1ccc(C(C)(C)c2cc(O)c3c(c2)OC(C)(C)[C@@H]2CC=C(C)C[C@@H]32)cc1`: the Ratio Ki in the assay listed under Homo sapiens came to 0.23. The Ki at Cannabinoid receptor 1 came to 1.77 nM; at Cannabinoid receptor 2, 7.83 nM. The EC50 in [1] was found to be 3.58 µM; in assay [2], 3170 nM; in [3], 6.46 µM; in the assay with T98G, 3.63 µM; in assay [4] it was 2440 nM.

Regarding `CC1=CC[C@@H]2[C@@H](C1)c1c(O)cc(C(C)(C)c3cccc(Cl)c3)cc1OC2(C)C`, the Ratio Ki in the assay listed under Homo sapiens came to 0.79. Moreover, the Ki at Cannabinoid receptor 1 was 2.8 nM; at Cannabinoid receptor 2, 3.54 nM.

On to `CC1=CC[C@@H]2[C@@H](C1)c1c(O)cc(C(C)(C)c3cccc(C#N)c3)cc1OC2(C)C`, for which the Ratio Ki in the assay filed under Homo sapiens was found to be 2.98. The figures for the Ki at Cannabinoid receptor 1 and at Cannabinoid receptor 2 were 2.72 nM and 0.91 nM, respectively.

For the molecule `CC1=CC[C@@H]2[C@@H](C1)c1c(O)cc(C(C)(C)c3ccc(C)cc3)cc1OC2(C)C`, the Ratio Ki in the assay listed under Homo sapiens was determined as 3.56. The Ki was 3.13 nM on Cannabinoid receptor 1 and 0.88 nM at Cannabinoid receptor 2.

On to `CC1=CC[C@@H]2[C@@H](C1)c1c(O)cc(C(C)(C)c3ccccc3)cc1OC2(C)C`, for which, in the assay filed under Homo sapiens, the Ratio Ki worked out at 13.5. In assay [5], the Activity came out at 75%. Besides, the EC50 in [1] turned out to be 2.27 µM; in assay [2], 3080 nM; in [3], 4.29 µM; in the assay with T98G, 4.68 µM; in assay [4], 2630 nM.

As to `CC1=CC[C@@H]2[C@@H](C1)c1c(O)cc(C(C)(C)c3ccc(F)cc3)cc1OC2(C)C`, the Ratio Ki in the assay listed under Homo sapiens worked out at 6.14. Also, the values for the Ki on Cannabinoid receptor 1 and at Cannabinoid receptor 2 were 76.1 nM and 12.4 nM, respectively. Also, the EC50 in [1] is 3.08 µM; in assay [2] it was 2550 nM; in assay [3], 8.78 µM; in the assay on T98G, 3.3 µM; in assay [4] it was 2020 nM.

`CC1=CC[C@@H]2[C@@H](C1)c1c(O)cc(C(C)(C)c3ccc(Cl)cc3)cc1OC2(C)C`: the Ratio Ki in the assay listed under Homo sapiens came out at 11.2. For the same molecule, the figures for the Ki at Cannabinoid receptor 1 and at Cannabinoid receptor 2 were 18.8 nM and 1.68 nM, respectively. Moreover, the EC50 in assay [1] was 4.61 µM; in [2], 3270 nM; in [3], 7.31 µM; with T98G, 3.4 µM; in [4], 2870 nM.

Consider `CC1=CC[C@@H]2[C@@H](C1)c1c(O)cc(C(C)(C)c3cccc(C)c3)cc1OC2(C)C`, for which, in the assay listed under Homo sapiens, the Ratio Ki was 2.24. In addition, the Ki was 2.53 nM on Cannabinoid receptor 1 and 1.13 nM on Cannabinoid receptor 2.

Take `CC1=CC[C@@H]2[C@@H](C1)c1c(O)cc(C(C)(C)c3ccccc3C)cc1OC2(C)C`: in the assay listed under Homo sapiens, the Ratio Ki was 3.23. Besides, the Ki stood at 34.4 nM on Cannabinoid receptor 1 and 10.7 nM on Cannabinoid receptor 2.
